Tests used:
[1] = test system: Human betaherpesvirus 5; assay: Antiviral activity of the compound was evaluated against the Human cytomegalo virus (HCMV); format: functional, organism-based
Method in brief: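 HCMV Towne strain (plaque-purified P0 isolate), plaque reduction in HFF monolayers; inoculum about 50 PFU; compound dissolved in overlay medium. IC50 taken from linear regression of percent inhibition against log concentration. Positive controls (acyclovir, ganciclovir) in all assays; sets rejected when control deviated >1.5 SD from its mean.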

[2] = (§1) Antiviral activity of the compound was evaluated against the Herpes simplex virus type-1 in BSC-1 cells; format: functional, cell-based; settings: Human alphaherpesvirus 1, BSC-1
Method in brief: (§2)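 HSV-1 strain S-148 plaque reduction in BSC-1 monolayers (MEM with Earle's salts, 10% fetal bovine serum); inoculum about 100 PFU; compound dissolved in overlay medium. Percent inhibition regressed against log concentration to give IC50. Acyclovir or ganciclovir positive controls in every assay; assay sets rejected if control deviated >1.5 SD from its mean.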

[3] = (§3) Cytotoxicity was evaluated in Human neoplastic cell line (KB); format: functional, cell-based
Method in brief: (§4)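 KB human epidermoid oral carcinoma cells in MEM with Hanks salts and 5% FBS. Inhibition of radiolabeled precursor incorporation into DNA, RNA and protein was measured. IC50s from regression against log concentration; the three values were averaged, two to five experiments each.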

[4] = Cytotoxicity was evaluated against the Monkey kidney cells (BSC); format: cell-based; settings: Cercopithecidae
Method in brief: (§5)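 Uninfected HFF (human diploid foreskin fibroblasts) or BSC-1 (African green monkey kidney) cells in MEM with Earle's salts and 10% FBS, within the plaque-reduction plates. Drug-induced cytopathology was scored 0 to 4+ at 35- and 60-fold magnification on the day of staining for plaque enumeration.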

[5] = Cytotoxicity was evaluated against the Human diploid cells (HFF); format: cell-based; method in brief: as §5
[6] = test system: L1210; assay: Compound effect on the growth rate at 10e-4 M in L1210 Murine Leukemic cells; format: functional, Mus musculus
Method in brief: (§6)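 Murine L1210 leukemia cells in static suspension culture in Fischer's medium, exposed to 10⁻⁴ M compound over 3 days. Growth rate is the ratio of control to treated population doubling time, expressed as percent of control.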

[7] = test system: L1210; assay: In vitro cytotoxicity was evaluated against the L1210 Murine leukemic cells; format: cell-based; settings: Mus musculus
Method in brief: (§7)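 Murine L1210 cells in static suspension in Fischer's medium, growth followed over 3 days across a range of concentrations. Growth rate is the slope of log cell number versus time relative to control, from the doubling-time ratio. IC50 is the concentration reducing growth rate to 50% of control.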

[8] = test system: L1210; assay: (§8) Compound effect on the growth rate of L1210 murine leukemia cells at 10e-4 M concentration; format: functional; method in brief: as §6
[9] = as §3; format: cell-based; method in brief: as §4
[10] = test system: Human alphaherpesvirus 1; assay: as §1; format: functional, organism-based; settings: Human alphaherpesvirus 1, BSC-1; method in brief: as §2
[11] = species on record: Mus musculus; assay: Cytotoxicity was evaluated against the L1210 Murine leukemic cells in vitro; method in brief: as §7
[12] = test system: L1210; assay: as §8; format: functional, Mus musculus; method in brief: as §6

| Compound | IC50 [1] | IC50 [2] | IC50 [3] | IC50 [4] | IC50 [5] | Control [6] | IC50 [7] | Control [8] | IC50 [9] | IC50 [10] | IC50 [11] | Control [12] |
| --- | --- | --- | --- | --- | --- | --- | --- | --- | --- | --- | --- | --- |
| Nc1ncnc2c1ccn2C(CO)OC(CO)CO (stereo not given) | > 100 µM | > 100 µM | > 100 µM | > 100 µM | > 100 µM | 93% |  |  |  |  |  |  |
| NC(=S)c1cn(COC(CO)CO)c2ncnc(N)c12 | 8 µM | > 100 µM |  | > 100 µM | > 100 µM |  | > 100 µM | 71% | > 100 µM |  |  |  |
| Nc1ncnc2c1ccn2COC(CO)CO | > 100 µM |  |  | > 100 µM | > 100 µM |  |  |  |  | > 100 µM |  |  |
| NC(=O)c1cn(C(CO)OC(CO)CO)c2ncnc(N)c12 (stereo not given) | > 100 µM | > 100 µM |  | > 100 µM | > 100 µM | 90% |  |  |  |  |  |  |
| N#Cc1cn(C(CO)OC(CO)CO)c2ncnc(N)c12 (stereo not given) | > 100 µM | > 100 µM |  | > 100 µM | > 100 µM | 80% |  |  |  |  | > 100 µM |  |
| N/C(=N\O)c1cn(COC(CO)CO)c2ncnc(N)c12 | > 100 µM | > 100 µM |  | > 100 µM | > 100 µM |  | > 100 µM |  |  |  |  | 80% |
| N#Cc1cn(COC(CO)CO)c2ncnc(N)c12 | > 320 µM | > 100 µM |  | > 100 µM | > 320 µM |  | > 100 µM |  |  |  |  | 87% |
| NC(=O)c1cn(COC(CO)CO)c2ncnc(N)c12 | 144 µM | > 100 µM |  | > 100 µM | > 320 µM |  | > 100 µM |  |  |  |  | 84% |
| Nc1nc2c(ncn2COCCO)c(=O)[nH]1 [ACYCLOVIR] |  | 2.6 µM |  | > 100 µM | > 100 µM |  |  |  | > 100 µM |  |  |  |
| Nc1nc2c(ncn2COC(CO)CO)c(=O)[nH]1 [GANCICLOVIR] |  | 3 µM |  | > 100 µM | > 100 µM |  |  |  | 1000 µM |  |  |  |
| NC(=O)c1cn([C@@H]2O[C@H](CO)[C@@H](O)[C@H]2O)c2ncnc(N)c12 [SANGIVAMYCIN] | 0.03 µM |  | 0.2 µM |  | 0.08 µM |  | 0.003 µM |  |  |  |  |  |
| N#Cc1cn([C@@H]2O[C@H](CO)[C@@H](O)[C@H]2O)c2ncnc(N)c12 [TOYOCAMYCIN] | 0.05 µM |  | 0.04 µM |  | 0.03 µM |  | 0.004 µM |  |  |  |  |  |
| Nc1ncnc2c1ccn2[C@@H]1O[C@H](CO)[C@@H](O)[C@H]1O [TUBERCIDIN] |  |  | 0.7 µM |  | 0.3 µM |  | 0.04 µM |  |  |  |  |  |
